Laboratory results from ChEMBL document CHEMBL4308828, “Fragment Based Optimization of Metabotropic Glutamate Receptor 2 (mGluR2) Positive Allosteric Modulators in the Absence of Structural Information” (J Med Chem, 2018).

Key:
[1] = Intrinsic clearance in Wistar rat liver microsomes at 2.5 uM; format: ADME, Microsome
Summary of the method: (§1)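 Liver microsomes (0.5 mg/mL) of human, Wistar rat or NMRI mouse; compound 2.5 μM initial, incubated for various times. Intrinsic clearance (mL/min·g liver) taken as rate of compound consumption under first-order conditions, Clint = Vmax/KM or V/S when S ≪ KM.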

[2] = Intrinsic clearance in NMRI mouse liver microsomes at 2.5 uM; format: ADME, Microsome; summary of the method: as §1
[3] = Intrinsic clearance in human liver microsomes at 2.5 uM; format: ADME, Microsome; summary of the method: as §1
[4] = target: Metabotropic glutamate receptor 2 (Homo sapiens, UniProt Q14416); experiment: Positive allosteric modulation of human mGluR2 expressed in human Chem1 cells assessed as increase in glutamate-induced intracellular calcium influx preincubated for 30 mins followed by glutamate addition by calcium-5 dye based fluorometric assay; format: functional, cell-based
Summary of the method: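 Chem-1 cells stably expressing human mGlu2, 30000 cells/well, overnight at 37 °C. Loaded with Calcium 5 dye (30 min, 37 °C) in buffer with GPT/pyruvate, washed, then compound or vehicle 30 min at 37 °C. Glutamate at EC5-EC20 added after 20 s baseline; fluorescence 485/525 nm read 40 s. ΔF/F from multiple wells; sigmoid fits give EC50, three independent experiments. Final DMSO 1%.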

Chain of Metabotropic glutamate receptor 2 (Q14416 whole entry): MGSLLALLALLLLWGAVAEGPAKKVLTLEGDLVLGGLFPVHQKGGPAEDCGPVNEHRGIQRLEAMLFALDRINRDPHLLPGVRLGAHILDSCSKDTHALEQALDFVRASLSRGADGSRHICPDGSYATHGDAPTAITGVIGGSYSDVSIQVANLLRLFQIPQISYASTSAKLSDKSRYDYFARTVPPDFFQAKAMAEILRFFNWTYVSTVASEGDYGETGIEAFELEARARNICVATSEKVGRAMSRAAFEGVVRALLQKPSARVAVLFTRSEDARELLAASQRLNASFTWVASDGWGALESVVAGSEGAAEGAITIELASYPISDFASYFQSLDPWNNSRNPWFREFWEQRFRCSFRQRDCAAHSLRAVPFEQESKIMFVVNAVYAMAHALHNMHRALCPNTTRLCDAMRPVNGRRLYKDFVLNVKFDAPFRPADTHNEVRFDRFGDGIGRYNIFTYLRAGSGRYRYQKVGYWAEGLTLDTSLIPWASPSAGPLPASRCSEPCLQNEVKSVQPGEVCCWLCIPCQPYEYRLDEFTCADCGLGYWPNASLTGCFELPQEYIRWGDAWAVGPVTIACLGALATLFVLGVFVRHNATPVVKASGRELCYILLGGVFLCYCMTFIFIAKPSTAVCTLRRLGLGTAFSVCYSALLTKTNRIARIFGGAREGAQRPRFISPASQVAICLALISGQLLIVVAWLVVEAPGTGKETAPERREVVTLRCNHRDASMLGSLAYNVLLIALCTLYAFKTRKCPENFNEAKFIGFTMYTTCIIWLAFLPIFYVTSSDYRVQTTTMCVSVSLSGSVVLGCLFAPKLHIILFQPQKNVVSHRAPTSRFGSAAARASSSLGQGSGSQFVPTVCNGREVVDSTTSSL

| SMILES | Intrinsic clearance [1] [mL/min/g] | Intrinsic clearance [2] [mL/min/g] | Intrinsic clearance [3] [mL/min/g] | EC50 [4] [µM] |
| --- | --- | --- | --- | --- |
| Clc1cccc2c1nnn2CC1CC1 | 0.5 | 5.7 | 4.2 | 0.09 |
| Fc1cc(Cl)ccc1-c1ccc(Cn2nnc3ccccc32)nc1 | 2.3 | 1.6 | 0.8 | 0.141 |
| Fc1cccc2c1nnn2CC1CC1 |  |  |  | 1.07 |
| Brc1ccc(Cn2nnc3c(Br)cccc32)nc1 | 0.7 | 1.1 | 0.3 | 0.18 |
| Fc1cc(Cn2nnc3c(Br)cccc32)ccc1Cl | 3.1 | 2.2 | 0.4 | 0.018 |
| Fc1cc(Br)c2nnn(CC3CC3)c2c1 | 0.5 | 5.7 | 0.4 | 0.07 |
| COc1cc(Br)c2nnn(CC3CC3)c2c1 |  |  |  | 0.73 |
| Clc1ccc(-c2ccc(Cn3nnc4ccccc43)cn2)cc1 | 1 | 3.8 | 0.2 | 0.07 |
| FC(F)(F)c1cc(Br)c2nnn(CC3CC3)c2c1 | 0.2 | 7.7 | 0.1 | 0.14 |
| Brc1cccc2c1nnn2Cc1ccccc1 | 2 | 2.3 | 4.7 | 0.08 |
| Clc1ccc(-c2ccc(Cn3nnc4ccccc43)cc2)c(Cl)c1 | 1.4 | 1.3 | 0.6 | 0.079 |
| Clc1ccc(Cn2nnc3c(Br)cccc32)cc1 | 2.2 | 2 | 0.6 | 0.017 |
| CCCCn1nnc2c(Br)cccc21 | 4.4 | 8.3 | 9.5 | 0.06 |
| Fc1ccccc1Cn1nnc2c(Br)cccc21 | 1.8 | 1.7 | 0.2 | 0.064 |
| Brc1ccc(Cn2nnc3c(Br)cccc32)cc1 | 2.2 | 2.6 | 0.4 | 0.014 |
| Fc1ccc(Cn2nnc3c(Br)cccc32)cc1 | 1 | 1 | 1.2 | 0.015 |
| Clc1cc(Br)c2nnn(CC3CC3)c2c1 | 1.1 | 11.4 | 0.5 | 0.06 |
| CCn1nnc2c(Br)cccc21 |  |  |  | 2.24 |
| Fc1ccc2c(c1)nnn2Cc1ccc(-c2ccc(Cl)cc2F)nc1 | 0.5 | 0.7 | 0.1 | 0.068 |
| Fc1cccc(Cn2nnc3c(Br)cccc32)c1 | 1.6 | 1.3 | 1.8 | 0.018 |
| c1ccc(-c2ccc(Cn3nnc4ccccc43)cc2)cc1 | 12.6 | 11.4 | 7.9 | 0.155 |
| Brc1cccc2c1nnn2CC1CC1 | 0.6 | 7.7 | 1.3 | 0.07 |

| SMILES | Intrinsic clearance [1] [mL/min/g] | Intrinsic clearance [2] [mL/min/g] | Intrinsic clearance [3] [mL/min/g] | EC50 [4] [µM] |
| --- | --- | --- | --- | --- |
| CCCn1nnc2c(Br)cccc21 | 0.8 | 7.7 | 4.7 | 0.27 |
| Fc1cc(Cl)ccc1-c1ccc(Cn2nnc3c(C(F)(F)F)cccc32)cn1 | 0.2 | 0.1 | 0.04 | 0.013 |
| Fc1cc(Cl)ccc1-c1ccc(Cn2nnc3c(F)cccc32)cn1 | 0.6 | 2.2 | 0.1 | 0.027 |
| Fc1ccc(-c2ccc(Cn3nnc4ccccc43)cc2)c(Cl)c1 | 2.6 | 1.5 | 0.7 | 0.118 |
| Fc1ccc(Cn2nnc3c(Br)cccc32)c(Cl)c1 | 3.5 | 3 | 1.8 | 0.19 |
| Brc1cccc2c1nnn2CC1CCC1 | 12 | 11.4 | 8.7 | 0.02 |
| Brc1cccc2c1nnn2CC1CCCCC1 | 16.2 | 15.3 | 11.9 | 0.01 |
| Brc1cc(Br)c2nnn(CC3CC3)c2c1 | 2.3 | 15.3 | 0.6 | 0.05 |
| c1ccc(Cn2nnc3ccccc32)cc1 | 1.2 | 1 | 7.9 | 3 |
| Fc1cc(Cl)ccc1Cn1nnc2c(Br)cccc21 | 3.8 | 1.3 | 0.5 | 0.023 |
| Fc1ccccc1-c1ccc(Cn2nnc3ccccc32)cn1 |  |  |  | 0.6 |
| N#Cc1cccc2c1nnn2CC1CC1 |  |  |  | 0.62 |
| FC(F)(F)c1ccc(-c2ccc(Cn3nnc4ccccc43)cc2)c(Cl)c1 | 0.5 | 0.4 | 0 | 0.037 |
| Cn1nnc2c(Br)cccc21 |  |  |  | > 5 |
| Brc1cccc2c1nnn2CC1CCCC1 | 14.6 | 11.4 | 7.9 | 0.03 |
| COc1cccc2c1nnn2CC1CC1 | 0.8 | 8.3 | 1.8 | 0.4 |
| CC(C)Cn1nnc2c(Br)cccc21 | 4 | 3.5 | 4.2 | 0.14 |
| N#Cc1cccc2c1nnn2Cc1ccc(-c2ccc(Cl)cc2F)nc1 | 0.1 | 1.6 | 0.05 | 0.033 |
| Fc1ccc2nnn(Cc3ccc(-c4ccc(Cl)cc4F)nc3)c2c1 | 1 | 2.2 | 0.1 | 0.086 |
| Clc1ccc(Cn2nnc3c(Br)cccc32)cn1 |  |  |  | 0.29 |
| Brc1ccc(Cn2nnc3c(Br)cccc32)cn1 |  |  |  | 0.21 |
